One assay deals with p38 delta/gamma (Homo sapiens, UniProt O15264+P53778). Description: Inhibition of P38delta/gamma in human HeLa cells lysate pre incubated for 15 mins followed by ATP acyl phosphate probe addition and measured after 10 mins by LC-MS/MS analysis. In kind it is subcellular.
The subject of assay [1] is Serine/threonine-protein kinase PLK1 (Homo sapiens), P53350 [UNDEFINED MUTATION]. As to the kind of experiment: Inhibition of PLK1 splice variant in human HeLa cells lysate at 10 uM pre incubated for 15 mins followed by ADP acyl phosphate probe addition and measured after 10 mins by LC-MS/MS analysis relative to control. The class given is subcellular. The note with it: time 25.0 min.

The target in assay [2] is Calcium/calmodulin-dependent protein kinase type II subunit delta (Homo sapiens, UniProt Q13557). As to the kind of experiment: Inhibition of CamK2d in human HeLa cells lysate at 50 uM pre incubated for 15 mins followed by ADP acyl phosphate probe addition and measured after 10 mins by LC-MS/MS analysis relative to control. The class given is subcellular. The note with it: time 25.0 min.

The nature of assay [3]: Inhibition of HGK/MINK/TNIK in human HeLa cells lysate pre incubated for 15 mins followed by ATP acyl phosphate probe addition and measured after 10 mins by LC-MS/MS analysis. The class given is subcellular.
In assay [4] the target is Serine/threonine-protein kinase greatwall (Homo sapiens) (UniProt Q96GX5). Description: Inhibition of MASTL in human HeLa cells lysate at 2 uM pre incubated for 15 mins followed by ATP acyl phosphate probe addition and measured after 10 mins by LC-MS/MS analysis relative to control. The class given is subcellular. The note with it: time 25.0 min.
Chain of Serine/threonine-protein kinase greatwall (Homo sapiens) (Q96GX5 whole entry): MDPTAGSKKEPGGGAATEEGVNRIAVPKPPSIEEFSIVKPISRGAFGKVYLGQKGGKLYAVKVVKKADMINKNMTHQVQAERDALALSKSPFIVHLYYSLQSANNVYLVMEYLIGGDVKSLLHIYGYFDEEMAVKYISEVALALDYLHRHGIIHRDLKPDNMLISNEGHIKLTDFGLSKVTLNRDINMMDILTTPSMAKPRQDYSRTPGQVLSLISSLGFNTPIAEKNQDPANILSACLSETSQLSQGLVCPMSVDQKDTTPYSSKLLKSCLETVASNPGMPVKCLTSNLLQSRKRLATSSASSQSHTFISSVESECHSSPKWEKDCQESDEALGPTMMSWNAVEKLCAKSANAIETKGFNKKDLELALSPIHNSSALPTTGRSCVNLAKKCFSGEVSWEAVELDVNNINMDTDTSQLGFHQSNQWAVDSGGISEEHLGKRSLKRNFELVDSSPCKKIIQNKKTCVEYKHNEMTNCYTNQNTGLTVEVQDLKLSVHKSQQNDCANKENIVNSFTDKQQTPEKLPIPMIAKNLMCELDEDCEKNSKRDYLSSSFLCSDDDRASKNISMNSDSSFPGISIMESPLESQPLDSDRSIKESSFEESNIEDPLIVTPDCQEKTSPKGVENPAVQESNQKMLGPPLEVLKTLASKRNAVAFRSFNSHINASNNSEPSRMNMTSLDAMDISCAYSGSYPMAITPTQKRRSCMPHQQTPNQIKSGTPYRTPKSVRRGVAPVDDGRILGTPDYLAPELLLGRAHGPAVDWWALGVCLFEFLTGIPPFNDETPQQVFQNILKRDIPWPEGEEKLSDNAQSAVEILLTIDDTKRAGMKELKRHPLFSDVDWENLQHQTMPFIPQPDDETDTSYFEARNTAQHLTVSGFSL
A short description of assay [5]: Inhibition of MSK1/2 in human HeLa cells lysate pre incubated for 15 mins followed by ADP acyl phosphate probe addition and measured after 10 mins by LC-MS/MS analysis. In kind it is subcellular.
Assay [6] deals with Mitogen-activated protein kinase kinase kinase 1 (Homo sapiens, UniProt Q13233). Description: Inhibition of MAP3K1 in human HeLa cells lysate at 2 uM pre incubated for 15 mins followed by ADP acyl phosphate probe addition and measured after 10 mins by LC-MS/MS analysis relative to control. In kind it is subcellular. The note with it: time 25.0 min.
Assay [7] has as its target Serine/threonine-protein kinase ULK2 (Homo sapiens) (UniProt Q8IYT8). Description: Inhibition of ULK2 in human HeLa cells lysate at 2 uM pre incubated for 15 mins followed by ADP acyl phosphate probe addition and measured after 10 mins by LC-MS/MS analysis relative to control. The note with it: time 25.0 min. The class given is subcellular.
Assay [8] addresses Tyrosine-protein kinase CSK (Homo sapiens, UniProt P41240). Description: Inhibition of CSK in human HeLa cells lysate pre incubated for 15 mins followed by ADP acyl phosphate probe addition and measured after 10 mins by LC-MS/MS analysis. The class given is subcellular.
The target in assay [9] is Glycogen synthase kinase-3 alpha (Homo sapiens, UniProt P49840). Description: Inhibition of GSK3A in human HeLa cells lysate pre incubated for 15 mins followed by ATP acyl phosphate probe addition and measured after 10 mins by LC-MS/MS analysis. In kind it is subcellular.
Chain of Glycogen synthase kinase-3 alpha (P49840 whole entry): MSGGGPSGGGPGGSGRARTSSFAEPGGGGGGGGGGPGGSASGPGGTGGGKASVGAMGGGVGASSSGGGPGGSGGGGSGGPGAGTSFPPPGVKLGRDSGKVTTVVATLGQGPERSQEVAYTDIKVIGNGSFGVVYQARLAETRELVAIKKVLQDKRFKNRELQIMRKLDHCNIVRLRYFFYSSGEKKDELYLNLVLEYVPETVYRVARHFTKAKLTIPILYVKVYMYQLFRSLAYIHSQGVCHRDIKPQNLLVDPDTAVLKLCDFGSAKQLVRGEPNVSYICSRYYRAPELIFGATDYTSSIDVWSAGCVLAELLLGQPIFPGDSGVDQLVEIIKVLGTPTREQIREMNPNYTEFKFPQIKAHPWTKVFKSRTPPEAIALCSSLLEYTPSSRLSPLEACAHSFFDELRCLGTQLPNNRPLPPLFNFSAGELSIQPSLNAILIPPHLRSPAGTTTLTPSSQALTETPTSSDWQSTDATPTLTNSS
Assay [10] deals with Serine/threonine-protein kinase 38-like (Homo sapiens, UniProt Q9Y2H1). Description: Inhibition of NDR2 in human HeLa cells lysate at 2 uM pre incubated for 15 mins followed by ADP acyl phosphate probe addition and measured after 10 mins by LC-MS/MS analysis relative to control. The class given is subcellular. The note with it: time 25.0 min.
Chain of Serine/threonine-protein kinase 38-like (Q9Y2H1 2-464 limits assumed): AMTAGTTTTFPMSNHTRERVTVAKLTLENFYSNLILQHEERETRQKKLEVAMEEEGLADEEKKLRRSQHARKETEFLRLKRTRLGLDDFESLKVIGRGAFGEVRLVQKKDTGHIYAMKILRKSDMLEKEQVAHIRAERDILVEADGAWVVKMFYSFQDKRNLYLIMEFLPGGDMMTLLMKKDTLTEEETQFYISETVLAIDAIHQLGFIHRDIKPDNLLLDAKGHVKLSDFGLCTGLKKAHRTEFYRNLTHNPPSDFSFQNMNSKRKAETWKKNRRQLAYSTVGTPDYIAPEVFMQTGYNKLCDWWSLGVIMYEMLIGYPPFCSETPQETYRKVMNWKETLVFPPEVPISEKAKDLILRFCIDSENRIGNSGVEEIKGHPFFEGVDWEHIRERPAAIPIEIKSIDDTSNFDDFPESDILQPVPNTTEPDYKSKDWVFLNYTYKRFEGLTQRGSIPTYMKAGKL
The target of assay [11] is T1, Mixed lineage kinase domain-like protein (Homo sapiens) (UniProt Q8NB16).
T1 sequence (whole entry): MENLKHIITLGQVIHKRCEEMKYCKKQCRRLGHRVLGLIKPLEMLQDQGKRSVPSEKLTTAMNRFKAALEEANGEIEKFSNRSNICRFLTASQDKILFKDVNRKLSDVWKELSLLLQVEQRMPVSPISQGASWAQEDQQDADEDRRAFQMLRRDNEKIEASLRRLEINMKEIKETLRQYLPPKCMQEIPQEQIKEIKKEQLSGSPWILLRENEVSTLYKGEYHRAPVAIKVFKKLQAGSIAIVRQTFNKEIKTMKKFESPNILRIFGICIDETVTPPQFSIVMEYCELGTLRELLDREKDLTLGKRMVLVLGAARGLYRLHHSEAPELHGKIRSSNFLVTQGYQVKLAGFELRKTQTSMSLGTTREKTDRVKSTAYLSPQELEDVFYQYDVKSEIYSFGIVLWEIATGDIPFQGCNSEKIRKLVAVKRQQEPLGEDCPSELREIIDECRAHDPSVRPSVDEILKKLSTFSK
As to the kind of experiment: Inhibition of MLKL in human HeLa cells lysate at 10 uM pre incubated for 15 mins followed by ATP acyl phosphate probe addition and measured after 10 mins by LC-MS/MS analysis relative to control. The note with it: time 25.0 min. In kind it is subcellular.

Assay [12] deals with Cyclin-dependent kinase 2 (Homo sapiens, UniProt P24941). As to the kind of experiment: Inhibition of CDK2 in human HeLa cells lysate at 10 uM pre incubated for 15 mins followed by ADP acyl phosphate probe addition and measured after 10 mins by LC-MS/MS analysis relative to control. In kind it is subcellular. The note with it: time 25.0 min. An outline of the steps: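 KiNativ profiling in HeLa lysate (5 mg/mL total protein). Lysate incubated 15 min with inhibitor at 50, 10, 2, 0.8 or 0 μM. ATP or ADP acylphosphate probe then added (5 μM final) and reacted 10 min. Reaction stopped with urea and analysed by targeted MS, using up to four fragment ions per kinase peptide-probe conjugate. % inhibition taken against untreated lysate. Run in duplicate.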

Assay [13] addresses T2, Phosphatidylinositol 5-phosphate 4-kinase type-2 alpha (Homo sapiens) (UniProt P48426).
T2 sequence (whole entry): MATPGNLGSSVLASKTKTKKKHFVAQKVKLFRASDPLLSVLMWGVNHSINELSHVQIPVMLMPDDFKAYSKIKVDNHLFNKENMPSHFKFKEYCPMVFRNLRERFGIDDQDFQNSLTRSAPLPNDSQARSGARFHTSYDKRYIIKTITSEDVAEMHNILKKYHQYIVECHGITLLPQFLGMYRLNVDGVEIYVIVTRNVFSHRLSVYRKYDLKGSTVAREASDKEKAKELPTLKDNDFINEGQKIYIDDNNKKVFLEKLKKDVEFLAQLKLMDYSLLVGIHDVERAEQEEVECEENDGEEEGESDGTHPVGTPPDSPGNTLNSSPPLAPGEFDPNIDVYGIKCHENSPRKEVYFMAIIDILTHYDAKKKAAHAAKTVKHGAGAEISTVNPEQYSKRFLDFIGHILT
As to the kind of experiment: Inhibition of PIP5K2A LIP1 site in human HeLa cells lysate at 10 uM pre incubated for 15 mins followed by ADP acyl phosphate probe addition and measured after 10 mins by LC-MS/MS analysis relative to control. The note with it: time 25.0 min. In kind it is subcellular.

Assay [14] is described as follows: Inhibition of PCTAIRE2/ICK in human HeLa cells lysate at 10 uM pre incubated for 15 mins followed by ADP acyl phosphate probe addition and measured after 10 mins by LC-MS/MS analysis relative to control. The note with it: 25 min, condition cancer.
Assay [15] concerns the target Serine/threonine-protein kinase D2 (Homo sapiens, UniProt Q9BZL6). Description: Inhibition of PKD2 in human HeLa cells lysate pre incubated for 15 mins followed by ADP acyl phosphate probe addition and measured after 10 mins by LC-MS/MS analysis. The class given is subcellular.
The target in assay [16] is Serine/threonine-protein kinase SMG1 (Homo sapiens, UniProt Q96Q15). Description: Inhibition of SMG1 in human HeLa cells lysate at 10 uM pre incubated for 15 mins followed by ATP acyl phosphate probe addition and measured after 10 mins by LC-MS/MS analysis relative to control. The class given is subcellular. The note with it: time 25.0 min.

One compound from ChEMBL document CHEMBL5661979, “Pharmacological inhibition of BMK1 suppresses tumor growth through promyelocytic leukemia protein” (Cancer Cell, 2010) can be followed below.

By IC50 is commonly meant the concentration that inhibits the measured activity by half. Read a low IC50 as higher potency. What is called inhibition is the relative decrease from the control value, in per cent.

Chain of Serine/threonine-protein kinase PLK1 (Homo sapiens), P53350 [UNDEFINED MUTATION] (P53350 whole entry, looked up, stated change not applied, canonical isoform): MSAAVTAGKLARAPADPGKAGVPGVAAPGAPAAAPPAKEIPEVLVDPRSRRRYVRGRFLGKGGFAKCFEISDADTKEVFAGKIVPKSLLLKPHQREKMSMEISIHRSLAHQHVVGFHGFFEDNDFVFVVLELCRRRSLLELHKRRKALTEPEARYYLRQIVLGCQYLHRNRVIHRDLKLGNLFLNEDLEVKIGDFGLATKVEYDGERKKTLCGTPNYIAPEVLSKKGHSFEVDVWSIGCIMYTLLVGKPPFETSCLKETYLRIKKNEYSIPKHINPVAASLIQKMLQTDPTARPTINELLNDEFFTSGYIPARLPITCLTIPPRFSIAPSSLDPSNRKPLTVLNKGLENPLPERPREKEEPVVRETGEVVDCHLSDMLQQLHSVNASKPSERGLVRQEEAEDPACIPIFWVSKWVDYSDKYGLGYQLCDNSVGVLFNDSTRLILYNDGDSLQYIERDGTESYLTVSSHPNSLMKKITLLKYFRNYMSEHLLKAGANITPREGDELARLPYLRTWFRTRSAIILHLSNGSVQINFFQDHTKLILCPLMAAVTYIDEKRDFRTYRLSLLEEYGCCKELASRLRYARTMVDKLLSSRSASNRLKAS
Chain of Serine/threonine-protein kinase D2 (Q9BZL6 whole entry): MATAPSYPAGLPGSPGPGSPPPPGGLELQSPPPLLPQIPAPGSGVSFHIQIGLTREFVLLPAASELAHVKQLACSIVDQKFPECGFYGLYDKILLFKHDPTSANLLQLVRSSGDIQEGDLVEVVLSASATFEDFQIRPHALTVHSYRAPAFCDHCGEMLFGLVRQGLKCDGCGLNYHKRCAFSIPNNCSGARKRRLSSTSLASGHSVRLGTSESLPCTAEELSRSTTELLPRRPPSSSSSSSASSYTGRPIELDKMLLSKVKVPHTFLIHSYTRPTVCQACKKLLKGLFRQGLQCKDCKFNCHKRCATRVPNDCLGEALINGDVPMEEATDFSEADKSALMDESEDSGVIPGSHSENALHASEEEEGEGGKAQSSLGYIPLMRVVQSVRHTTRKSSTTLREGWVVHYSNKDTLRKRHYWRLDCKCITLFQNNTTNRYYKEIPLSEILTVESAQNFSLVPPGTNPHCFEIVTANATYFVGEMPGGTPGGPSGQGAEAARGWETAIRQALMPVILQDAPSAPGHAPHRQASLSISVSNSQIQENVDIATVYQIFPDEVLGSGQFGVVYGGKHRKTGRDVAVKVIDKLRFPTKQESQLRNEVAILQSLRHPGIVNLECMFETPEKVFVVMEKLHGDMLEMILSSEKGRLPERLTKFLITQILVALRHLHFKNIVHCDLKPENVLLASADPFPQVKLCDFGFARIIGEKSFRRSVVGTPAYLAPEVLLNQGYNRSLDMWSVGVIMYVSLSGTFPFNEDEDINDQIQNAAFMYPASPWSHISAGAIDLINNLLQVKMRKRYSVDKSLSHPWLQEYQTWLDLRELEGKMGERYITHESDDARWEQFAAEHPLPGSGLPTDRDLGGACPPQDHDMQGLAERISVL
Chain of Tyrosine-protein kinase CSK (P41240 whole entry): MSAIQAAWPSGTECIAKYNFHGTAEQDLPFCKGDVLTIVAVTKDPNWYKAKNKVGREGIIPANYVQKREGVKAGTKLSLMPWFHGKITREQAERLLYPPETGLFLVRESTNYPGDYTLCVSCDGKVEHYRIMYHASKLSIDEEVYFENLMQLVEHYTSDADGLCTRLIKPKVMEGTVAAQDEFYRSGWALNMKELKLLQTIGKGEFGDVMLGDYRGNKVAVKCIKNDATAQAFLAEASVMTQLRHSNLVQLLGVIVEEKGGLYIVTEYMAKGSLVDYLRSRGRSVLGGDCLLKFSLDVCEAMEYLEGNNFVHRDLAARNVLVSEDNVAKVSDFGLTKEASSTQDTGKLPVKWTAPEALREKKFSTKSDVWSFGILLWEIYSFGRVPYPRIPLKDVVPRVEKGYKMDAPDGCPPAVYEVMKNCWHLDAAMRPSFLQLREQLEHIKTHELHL
Chain of Serine/threonine-protein kinase ULK2 (Homo sapiens) (Q8IYT8 whole entry): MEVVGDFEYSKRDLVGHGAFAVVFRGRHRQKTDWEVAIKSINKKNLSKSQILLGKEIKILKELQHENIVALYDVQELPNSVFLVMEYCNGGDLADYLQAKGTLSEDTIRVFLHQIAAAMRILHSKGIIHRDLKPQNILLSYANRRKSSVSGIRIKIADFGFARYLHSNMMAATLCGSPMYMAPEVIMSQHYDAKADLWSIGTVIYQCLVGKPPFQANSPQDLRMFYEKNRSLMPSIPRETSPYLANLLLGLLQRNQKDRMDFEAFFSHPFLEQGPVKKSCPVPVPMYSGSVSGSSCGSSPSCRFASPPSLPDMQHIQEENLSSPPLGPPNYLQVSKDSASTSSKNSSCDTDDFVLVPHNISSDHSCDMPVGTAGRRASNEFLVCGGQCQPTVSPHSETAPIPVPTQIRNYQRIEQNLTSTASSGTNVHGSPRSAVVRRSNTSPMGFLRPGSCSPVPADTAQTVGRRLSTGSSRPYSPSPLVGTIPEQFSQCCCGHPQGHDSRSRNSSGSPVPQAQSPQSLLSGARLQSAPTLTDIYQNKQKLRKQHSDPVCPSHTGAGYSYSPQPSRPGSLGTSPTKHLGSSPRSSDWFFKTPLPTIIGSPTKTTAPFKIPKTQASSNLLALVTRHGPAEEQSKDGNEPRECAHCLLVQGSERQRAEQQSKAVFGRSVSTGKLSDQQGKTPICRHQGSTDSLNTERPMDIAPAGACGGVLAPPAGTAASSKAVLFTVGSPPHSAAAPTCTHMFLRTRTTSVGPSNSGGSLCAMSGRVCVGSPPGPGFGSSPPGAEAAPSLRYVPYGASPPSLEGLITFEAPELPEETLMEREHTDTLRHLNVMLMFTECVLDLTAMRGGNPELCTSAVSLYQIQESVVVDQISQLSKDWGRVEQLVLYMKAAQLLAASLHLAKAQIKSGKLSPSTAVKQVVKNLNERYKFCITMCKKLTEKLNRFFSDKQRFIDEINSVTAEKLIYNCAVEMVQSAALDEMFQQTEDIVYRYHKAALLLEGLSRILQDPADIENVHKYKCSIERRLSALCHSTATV

As for `CCOc1cc(N2CCC(O)CC2)ccc1Nc1ncc2c(n1)N(C)c1ccccc1C(=O)N2C`, the IC50 (against p38 delta/gamma; in assay [3]; in assay [5]; in assay [8]; in assay [9]; in assay [15]) was more than 50 µM in each case. Also, the inhibition worked out at 0.8% in assay [1]; 10.3% in [2]; 8.1% in [4]; 11.5% in [6]; 7.3% in assay [7]; 11.7% in assay [10]. The inhibition was -9.8% in assay [11], -3.8% in [12], 5% in [13] and 3.9% in [16]. Further, the inhibition at 10 µM in assay [14] is -0.9%.
